From ChEMBL document CHEMBL3272118, “Structure and tumor-promoting activity of analogues of anthralin (1,8-dihydroxy-9-anthrone)” (J Med Chem, 1978)
Values belong to the compound of their own block, whether it stands above or below them.

Tests used:
[1] = test system: Mus musculus; test: Tumor promoting activity in ICR/Ha Swiss mouse at 80 ug administered three times a week measured for 370 days; format: ADME, organism-based; details: in vivo, 8880 h
Method in brief: (§1)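 Two-stage carcinogenesis on clipped backs of female ICR/Ha Swiss mice (8 weeks, ectromelia-vaccinated): one subcarcinogenic topical dose of 7,12-dimethylbenz[a]anthracene, then repeated skin application of test agent, dosed equimolar to anthralin except where toxicity required lower, for 370 days. Tumors >1 mm persisting ≥30 days counted; carcinomas confirmed histologically at autopsy.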

[2] = Metal chelating activity of the compound assessed as stability constant of metal chelate at 2 to 9 x 10^-5 M using Zn2+; format: physicochemical
Method in brief: (§2)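 Stability constants by the Rossotti and Rossotti spectrophotometric method in dimethyl sulfoxide: eight solutions of anthralin from 2.0×10^-5 to 9.0×10^-5 M with metal acetate at matching concentrations, spectra read 400–650 nm at 25 °C.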

[3] = Metal chelating activity of the compound assessed as stability constant of metal chelate at 2 to 9 x 10^-5 M using Ca2+; format: physicochemical; method in brief: as §2
[4] = Metal chelating activity of the compound assessed as metal-compound complex formation using copper; format: physicochemical
Method in brief: (§3)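 Chelates prepared by adding 0.5 molar equiv of metal acetate in anhydrous ethanol to the ligand (2.0 mmol) dissolved in warm anhydrous ethanol. Metal:ligand ratio in dimethyl sulfoxide by Job's continuous variation: ligand (DHAQ 1.0×10^-4 M or anthralin 2.0×10^-4 M) and equimolar metal acetate mixed in nine solutions at ligand mole fractions 0.1–0.9, spectra recorded 400–650 nm.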

[5] = Metal chelating activity of the compound assessed as stability constant of metal chelate at 2 to 9 x 10^-5 M using Mn2+; format: physicochemical; method in brief: as §2
[6] = Metal chelating activity of the compound assessed as stability constant of metal chelate at 2 to 9 x 10^-5 M using Mg2+; format: physicochemical; method in brief: as §2
[7] = Metal chelating activity of the compound assessed as stability constant of metal chelate at 2 to 9 x 10^-5 M using copper; format: physicochemical; method in brief: as §2
[8] = test system: Mus musculus; test: Tumor promoting activity in ICR/Ha Swiss mouse at 75 ug administered three times a week measured for 370 days; format: ADME, organism-based; details: in vivo, 8880 h; method in brief: as §1
[9] = test system: Mus musculus; test: Tumor promoting activity in ICR/Ha Swiss mouse at 62 ug administered three times a week measured for 370 days; format: ADME, organism-based; details: in vivo, 8880 h
Method in brief: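 Female ICR/Ha Swiss mice, ectromelia-vaccinated, started at 8 weeks, backs clipped the day before treatment. Single subcarcinogenic topical dose of 7,12-dimethylbenz[a]anthracene, then repeated skin applications at doses equimolar to the positive-control promoter, over 370 days. Tumors >1 mm persisting ≥30 days were counted cumulatively and confirmed on H&E histology at autopsy. Controls received test compound alone or no treatment.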

[10] = test system: Mus musculus; test: Tumor promoting activity in ICR/Ha Swiss mouse at 15 ug administered three times a week measured for 370 days; format: ADME, organism-based; details: in vivo, 8880 h; method in brief: as §1
[11] = test system: Mus musculus; test: Tumor promoting activity in ICR/Ha Swiss mouse at 124 ug administered three times a week measured for 370 days; format: ADME, organism-based; details: in vivo, 8880 h; method in brief: as §1
[12] = test system: Mus musculus; test: Tumor promoting activity in ICR/Ha Swiss mouse at 76 ug administered three times a week measured for 370 days; format: ADME, organism-based; details: in vivo, 8880 h; method in brief: as §1
[13] = test system: Mus musculus; test: Tumor promoting activity in ICR/Ha Swiss mouse at 80 ug administered three times a week measured for 521 days; format: ADME, organism-based; details: in vivo, 12504 h
[14] = test system: Mus musculus; test: Toxicity in ICR/Ha Swiss mouse assessed as median survival time at 80 ug administered three times a week; format: organism-based; details: in vivo
[15] = test system: Mus musculus; test: Tumor promoting activity in ICR/Ha Swiss mouse at 228 ug administered three times a week measured for 370 days; format: ADME, organism-based; details: in vivo, 8880 h; method in brief: as §1
[16] = test system: Mus musculus; test: Tumor promoting activity in ICR/Ha Swiss mouse at 136 ug administered three times a week measured for 370 days; format: ADME, organism-based; details: in vivo, 8880 h; method in brief: as §1
[17] = test system: Mus musculus; test: Tumor promoting activity in ICR/Ha Swiss mouse at 300 ug administered three times a week measured for 521 days; format: ADME, organism-based; details: in vivo, 12504 h
Method in brief: (§4)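 Female ICR/Ha Swiss mice, 8 weeks old, vaccinated against ectromelia, backs clipped. Repeated skin application after a single subcarcinogenic dose of 7,12-dimethylbenz[a]anthracene. Groups of twenty mice; test ran 521 days; median survival time recorded. Tumors >1 mm persisting ≥30 days counted; autopsy with histological confirmation.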

[18] = test system: Mus musculus; test: Toxicity in ICR/Ha Swiss mouse assessed as median survival time at 300 ug administered three times a week; format: organism-based; details: in vivo; method in brief: as §4
[19] = test system: Mus musculus; test: Tumor promoting activity in ICR/Ha Swiss mouse at 85 ug administered three times a week measured for 370 days; format: ADME, organism-based; details: in vivo, 8880 h; method in brief: as §1
[20] = Metal chelating activity of the compound assessed as stability constant of metal chelate at 1 to 4.5 x 10^-5 M using Mg2+; format: physicochemical
Method in brief: (§5)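 Spectrophotometric method of Rossotti and Rossotti in dimethyl sulfoxide: eight solutions of DHAQ from 1.0×10^-5 to 4.5×10^-5 M with metal acetate at the same concentrations, absorption spectra recorded 400–650 nm at 25 °C, stability constants calculated from these.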

[21] = Metal chelating activity of the compound assessed as metal-compound complex formation using zinc; format: physicochemical; method in brief: as §3
[22] = Metal chelating activity of the compound assessed as metal-compound complex formation using Mg2+; format: physicochemical; method in brief: as §3
[23] = Metal chelating activity of the compound assessed as metal-compound complex formation using Mn2+; format: physicochemical; method in brief: as §3
[24] = Metal chelating activity of the compound assessed as stability constant of metal chelate at 1 to 4.5 x 10^-5 M using Mn2+; format: physicochemical; method in brief: as §5
[25] = Metal chelating activity of the compound assessed as metal-compound complex formation using Ca2+; format: physicochemical; method in brief: as §3
[26] = Metal chelating activity of the compound assessed as stability constant of metal chelate at 1 to 4.5 x 10^-5 M using copper; format: physicochemical; method in brief: as §5
[27] = Metal chelating activity of the compound assessed as stability constant of metal chelate at 1 to 4.5 x 10^-5 M using Ca2+; format: physicochemical; method in brief: as §5
[28] = Metal chelating activity of the compound assessed as stability constant of metal chelate at 1 to 4.5 x 10^-5 M using Zn2+; format: physicochemical; method in brief: as §5

SMILES: O=C1CCCc2cc3cccc(O)c3c(O)c21
Activity [1]: Non-toxic

log K [2]: 9.23 | log K [3]: 9.06 | Activity [4]: Active | log K [5]: 9.19 | log K [6]: 9.16 | log K [7]: 9.56
SMILES: O=C1c2c(O)cccc2Cc2cccc(O)c21 [ANTHRALIN]

SMILES: O=C(c1ccccc1O)c1ccccc1O [2,2'-DIHYDROXYBENZPHENONE]
Activity [8]: Non-toxic

SMILES: Oc1cc2cc3ccccc3cc2cc1O
Activity [8]: Non-toxic

SMILES: O=C1C=CC(=O)c2c(O)cccc21 [JUGLONE]
Activity [9]: Toxic

SMILES: CC(=O)C1c2cccc(O)c2C(=O)c2c(O)cccc21
Activity [10]: Toxic

SMILES: CC(=O)Oc1cccc2c1C(=O)c1c(cccc1OC(C)=O)C2
Activity [11]: Toxic

SMILES: CC(=O)Oc1cccc2c1C(=O)C=CC2=O
Activity [12]: Toxic

SMILES: Oc1cccc2cc3ccccc3cc12
Activity [13]: Toxic | MST [14]: 474 days

SMILES: Oc1cccc2cc3cccc(O)c3cc12
Activity [8]: Non-toxic

SMILES: Oc1cccc2c1Cc1c(O)cccc1C2
Activity [1]: Non-toxic

SMILES: CCCCCCCCCCCCCC(=O)Oc1cccc2c1C(=O)c1c(cccc1OC(=O)CCCCCCCCCCCCC)C2
Activity [15]: Non-toxic

SMILES: CCCCCCCCCCCCCC(=O)Oc1cccc2c1C(=O)C=CC2=O
Activity [16]: Non-toxic

SMILES: CCCCCCCCCCCCCC(=O)C1c2cccc(O)c2C(=O)c2c(O)cccc21
Activity [17]: Toxic | MST [18]: 423 days

SMILES: O=C1c2ccccc2Cc2cccc(O)c21
Activity [13]: Toxic | MST [14]: 391 days

SMILES: O=C1c2c(O)cccc2C(O)c2cccc(O)c21
Activity [19]: Non-toxic

SMILES: O=C1c2ccccc2Cc2ccc(O)c(O)c21
Activity [1]: Non-toxic

SMILES: O=C1c2ccccc2Cc2cc(O)c(O)cc21
Activity [1]: Non-toxic

log K [20]: 5.53 | Activity [21]: Active | Activity [4]: Active | Activity [22]: Active | Activity [23]: Active | log K [24]: 5.58 | Activity [25]: Active | log K [26]: 5.77 | log K [27]: 10.03 | log K [28]: 5.62
SMILES: O=C1c2cccc(O)c2C(=O)c2c(O)cccc21 [DANTHRON]
